Published values pooled from the literature.
Compare with care: the assays were run in different laboratories.
Target: Cyclin-dependent kinase 2 (CDK2, Homo sapiens, UniProt P24941)
Technique: competition with immobilised ligand

Structure (SMILES) | assay | conditions | remaining binding
N#Cc1ccccc1CSc1nnc2c(n1)[nH]c1ccccc12 | binding | 10 µM | 82%
O=C(O)c1cc(-c2ccc(C3CCNCC3)cc2)c2ccc(-c3ccc(C(F)(F)F)cc3)cc2c1 | cell-free assay | 1 µM | 100%
O=C(c1ccc(Nc2ncc(Cl)c(-c3cc4ccccc4s3)n2)cc1)N1CCC(N2CCCC2)CC1 | binding | 1 µM | 12%
COc1ncc2cc3ccccc3nc2c1C#N | cell-free assay | 5 µM | 100%
O=C(NCC1CCOCC1)c1n[nH]cc1NC(=O)c1c(F)cccc1F | binding | 1 µM | 49%
FC(F)(F)Oc1cccc(-c2cnc3ccc(-c4ccncc4)nn23)c1 | cell-free assay | 5 µM | 81%
COc1cnc(Nc2cccc(S(N)(=O)=O)c2)nc1N1CCN(c2ccccc2)CC1 | binding | 1 µM | 98%
F[C@@H]1CCN(c2nccc(-c3cnn4ncccc34)n2)C1 | binding | 1 µM | 100%
O=C(NCCCN1CCOCC1)c1ccc(Nc2nccc(-c3cc4ccccc4s3)n2)cc1 | binding | 1 µM | 66%
Cc1cc(C)c(-n2ccn3nc(-c4cccnc4)cc23)cc1NC(=O)c1cc(C#N)cc(S(F)(F)(F)(F)F)c1 | cell-free assay | 0.1 µM | 99%
C[C@@H]1CN(c2ccc3ncc(-c4ccc5[nH]nc(C6CC6)c5c4)n3n2)C[C@H](C)O1 | binding | 50 nM | 100%
C[C@H]1CCN(c2nccc(-c3cnn4ncccc34)n2)C1 | binding | 1 µM | 95%
Cn1nc(C(F)(F)F)cc1-c1cnc(N2CCc3cc(S(=O)(=O)Nc4c(F)cc(Cl)cc4F)cc(N4CCCC4=O)c32)nc1 | cell-free assay | 1 µM | 100%
O=C(NCCCN1CCOCC1)c1ccc(Nc2ncc(Cl)c(-c3ccc(Cl)s3)n2)cc1 | binding | 1 µM | 62%
COc1ccc2cc(OCC3(C(=O)O)CN(C(=O)c4ccc(F)cc4)C3)ccc2c1 | cell-free assay | 1 µM | 91%
Nc1ncc2c(n1)-c1c([nH]c3ccc(C#CC4CC4)cc13)CCCC2 | binding | 1 µM | 85%
